Results published in ChEMBL document CHEMBL4627348, “Synthesis of (1,3,4-thiadiazol-2-yl)-acrylamide derivatives as potential antitumor agents against acute leukemia cells” (Bioorg Med Chem Lett, 2020).
The source made the active and inactive calls. The rule behind the calls is not given here.

Key:
HL-60 [1] = test: Antiproliferative activity against human HL60 cells assessed as growth inhibition at 20 uM after 48 hrs by CCK-8 assay relative to control; assay type: functional; conditions: HL-60, 48 h, read-out: GI
Summary of the method: (§1)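 Single-dose screen at 20 μM in RS4;11 (human ALL), HL-60 (human promyelocytic leukemia) and HEK293T (normal-cell model). Cells exposed 48 h, viability read by CCK-8, growth inhibition ratio expressed relative to control.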

HEK-293T [2] = test: (§2) Cytotoxicity against HEK293T cells assessed as growth inhibition at 20 uM after 48 hrs by CCK8 assay relative to control; assay type: cell-based; conditions: human, hek-293t, 48 h, 20 µM; summary of the method: as §1
RS4-11 [3] = test: Antiproliferative activity against human RS4:11 cells assessed as growth inhibition at 20 uM after 48 hrs by CCK-8 assay relative to control; assay type: functional; conditions: RS4-11, 48 h, read-out: GI; summary of the method: as §1
RS4-11 [4] = test: Induction of apoptosis in human RS4:11 cells assessed as early apoptotic cells at 40 uM after 48 hrs by Annexin-V and 7-AAD staining based flow cytometric analysis (reference value: 2.56%); assay type: functional
HEK-293T [5] = test: Cytotoxicity against human HEK293T cells assessed as growth inhibition after 48 hrs by CCK8 assay; assay type: cell-based
RS4-11 [6] = test: Induction of apoptosis in human RS4:11 cells assessed as increase in cleaved caspase-3 protein expression after 48 hrs by Western blot analysis; assay type: functional, cell-based
Summary of the method: (§3)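 RS4;11 cells treated 48 h at concentrations from 2.5 to 40 μM, DMSO as negative control. Western blot for full-length PARP (116 kDa) and cleaved PARP (89 kDa), plus cleaved caspase-3 and cleaved caspase-9.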

RS4-11 [7] = test: Induction of apoptosis in human RS4:11 cells assessed as increase in cleaved caspase-9 protein expression after 48 hrs by Western blot analysis; assay type: functional, cell-based; summary of the method: as §3
RS4-11 [8] = test: Induction of apoptosis in human RS4:11 cells assessed as necrotic cells at 40 uM after 48 hrs by Annexin-V and 7-AAD staining based flow cytometric analysis (reference value: 0.67%); assay type: functional
RS4-11 [9] = test: Induction of apoptosis in human RS4:11 cells assessed as increase in cleaved PARP protein expression after 48 hrs by Western blot analysis; assay type: functional, cell-based; summary of the method: as §3
RS4-11 [10] = test: Induction of apoptosis in human RS4:11 cells assessed as increase in cleaved PARP protein expression at 2.5 to 40 uM after 48 hrs by Western blot analysis; assay type: functional, cell-based; summary of the method: as §3
HL-60 [11] = test: Antiproliferative activity against human HL60 cells assessed as growth inhibition after 48 hrs by CCK-8 assay; assay type: functional, cell-based; conditions: HL-60, 48 h
RS4-11 [12] = test: Induction of apoptosis in human RS4:11 cells assessed as late apoptotic cells at 40 uM after 48 hrs by Annexin-V and 7-AAD staining based flow cytometric analysis (reference value: 2.71%); assay type: functional
RS4-11 [13] = test: Induction of apoptosis in human RS4:11 cells assessed as PARP degradation at 2.5 to 40 uM after 48 hrs by Western blot analysis; assay type: functional, cell-based; summary of the method: as §3
RS4-11 [14] = test: Induction of mitochondrial membrane potential loss in human RS4:11 cells at 40 uM after 48 hrs by MitoSense Red staining based fluorescence assay; assay type: functional, cell-based
Summary of the method: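 RS4;11 cells exposed 48 h at 5–40 μM, DMSO as negative control. Stained with MitoSense Red and analysed by flow cytometry. Loss of mitochondrial membrane potential is read as a drop in Red2 fluorescence.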

[15] = as §2; assay type: cell-based, HEK-293T; conditions: human, HEK293T cells; read-out: GI; summary of the method: as §1
RS4-11 [16] = test: Antiproliferative activity against human RS4:11 cells assessed as growth inhibition after 48 hrs by CCK-8 assay; assay type: functional, cell-based; conditions: RS4-11, 48 h
RS4-11 [17] = test: Induction of apoptosis in human RS4:11 cells assessed as viable cells at 40 uM after 48 hrs by Annexin-V and 7-AAD staining based flow cytometric analysis (reference value: 94.06%); assay type: functional; conditions: RS4-11, 48 h, read-out: Activity
RS4-11 [18] = test: Induction of apoptosis in human RS4:11 cells assessed as late apoptotic cells at 0.5 uM after 48 hrs by Annexin-V and 7-AAD staining based flow cytometric analysis (reference value: 2.71%); assay type: functional
RS4-11 [19] = test: Antiproliferative activity against human RS4:11 cells assessed as growth inhibition at 1 uM after 48 hrs by CCK-8 assay relative to control; assay type: functional; conditions: RS4-11, 48 h, read-out: GI
Summary of the method: (§4)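 Positive-control reference compound run at 1 μM alongside the 20 μM screen. CCK-8 viability after 48 h exposure, inhibition ratio relative to control.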

HL-60 [20] = test: Antiproliferative activity against human HL60 cells assessed as growth inhibition at 1 uM after 48 hrs by CCK-8 assay relative to control; assay type: functional; conditions: HL-60, 48 h, read-out: GI; summary of the method: as §4
RS4-11 [21] = test: Induction of apoptosis in human RS4:11 cells assessed as early apoptotic cells at 0.5 uM after 48 hrs by Annexin-V and 7-AAD staining based flow cytometric analysis (reference value: 2.56%); assay type: functional
RS4-11 [22] = test: Induction of apoptosis in human RS4:11 cells assessed as viable cells at 0.5 uM after 48 hrs by Annexin-V and 7-AAD staining based flow cytometric analysis (reference value: 94.06%); assay type: functional; conditions: RS4-11, 48 h, read-out: Activity
RS4-11 [23] = test: Induction of apoptosis in human RS4:11 cells assessed as necrotic cells at 0.5 uM after 48 hrs by Annexin-V and 7-AAD staining based flow cytometric analysis (reference value: 0.67%); assay type: functional

SMILES	inhibition of growth at 20 µM (HL-60 [1])	growth inhibition (GI) (HEK-293T [2])	inhibition of growth at 20 µM (RS4-11 [3])	IC50 (HEK-293T [5])	IC50 (HL-60 [11])	inhibition at 48 h, 20 µM [15]	IC50 (RS4-11 [16])	other results
N#C/C(=C\c1ccccc1OS(=O)(=O)c1ccccc1[N+](=O)[O-])C(=O)Nc1nnc(Cc2cccc3ccccc23)s1	23%	Non-Toxic	66%					
COc1ccc(S(=O)(=O)Oc2ccccc2/C=C(\C#N)C(=O)Nc2nnc(Cc3ccc(Cl)cc3)s2)cc1	99%		77%	> 50 µM	4.36 µM	26%	1.25 µM	Activity (RS4-11 [4]): 5%; Activity (RS4-11 [6]): Dose-dependent effect; Activity (RS4-11 [7]): Dose-dependent effect; Activity (RS4-11 [8]): 2.68%; Activity (RS4-11 [9]): Dose-dependent effect; Activity (RS4-11 [10]): Active; Activity (RS4-11 [12]): 76.08%; Activity (RS4-11 [13]): Active; Activity (RS4-11 [14]): Active; viability at 40 µM (RS4-11 [17]): 16.2%
COc1ccc(S(=O)(=O)Oc2ccccc2/C=C(\C#N)C(=O)Nc2nnc(Cc3ccc(F)cc3)s2)cc1	100%		76%	> 50 µM	4.05 µM	20%	1.21 µM	Activity (RS4-11 [4]): 5.88%; Activity (RS4-11 [6]): Dose-dependent effect; Activity (RS4-11 [7]): Dose-dependent effect; Activity (RS4-11 [8]): 2.07%; Activity (RS4-11 [9]): Dose-dependent effect; Activity (RS4-11 [10]): Active; Activity (RS4-11 [12]): 61.84%; Activity (RS4-11 [13]): Active; Activity (RS4-11 [14]): Active; viability at 40 µM (RS4-11 [17]): 30.2%
N#C/C(=C\c1ccccc1OS(=O)(=O)c1ccc(F)cc1)C(=O)Nc1nnc(Cc2ccc(F)cc2)s1	13%	Non-Toxic	59%					
N#C/C(=C\c1ccccc1OS(=O)(=O)c1ccc([N+](=O)[O-])cc1)C(=O)Nc1nnc(Cc2ccccc2)s1	20%	Non-Toxic	57%					
COc1ccc(S(=O)(=O)Oc2ccccc2/C=C(\C#N)C(=O)Nc2nnc(Cc3ccc(C)cc3)s2)cc1	100%		79%	> 50 µM	4.08 µM	28%	1.01 µM	
N#C/C(=C\c1ccccc1OS(=O)(=O)c1ccc([N+](=O)[O-])cc1)C(=O)Nc1nnc(Cc2cccc(F)c2)s1	18%	Non-Toxic	65%					
COc1ccc(-c2nnc(NC(=O)/C(C#N)=C/c3cccc(OS(=O)(=O)c4ccc(C)cc4)c3)s2)cc1	73%	Non-Toxic	79%					
COc1ccc(Cc2nnc(NC(=O)/C(C#N)=C/c3ccccc3OS(=O)(=O)c3ccc(OC)cc3)s2)cc1	100%		78%	> 50 µM	3.12 µM	30%	0.84 µM	Activity (RS4-11 [4]): 5.07%; Activity (RS4-11 [6]): Dose-dependent effect; Activity (RS4-11 [7]): Dose-dependent effect; Activity (RS4-11 [8]): 2.58%; Activity (RS4-11 [9]): Dose-dependent effect; Activity (RS4-11 [10]): Active; Activity (RS4-11 [12]): 72.63%; Activity (RS4-11 [13]): Active; Activity (RS4-11 [14]): Active; viability at 40 µM (RS4-11 [17]): 19.7%
CC1(C)CCC(CN2CCN(c3ccc(C(=O)NS(=O)(=O)c4ccc(NCC5CCOCC5)c([N+](=O)[O-])c4)c(Oc4cnc5[nH]ccc5c4)c3)CC2)=C(c2ccc(Cl)cc2)C1 [VENETOCLAX]								Activity (RS4-11 [18]): 83.27%; inhibition of growth at 1 µM (RS4-11 [19]): 95%; inhibition of growth at 1 µM (HL-60 [20]): 98%; Activity (RS4-11 [21]): 11.91%; viability at 0.5 µM (RS4-11 [22]): 2.71%; Activity (RS4-11 [23]): 2.11%
N#C/C(=C\c1ccccc1OS(=O)(=O)c1ccccc1[N+](=O)[O-])C(=O)Nc1nnc(Cc2cccc(F)c2)s1	23%	Non-Toxic	68%					
COc1ccccc1-c1nnc(NC(=O)/C(C#N)=C/c2cccc(OS(=O)(=O)c3ccc(C)cc3)c2)s1	73%	Non-Toxic	41%					
COc1ccc(S(=O)(=O)Oc2ccccc2/C=C(\C#N)C(=O)Nc2nnc(Cc3cccc(F)c3)s2)cc1	100%		74%	> 50 µM	3.88 µM	29%	1.21 µM	
